From ChEMBL document CHEMBL1135583, “Activity of bisphosphonates against Trypanosoma brucei rhodesiense” (J Med Chem, 2002)

Test system: not listed separately
Test: 50% lethal dose for inhibition of KB cells growth
Type: cell-based
Details: human, read-out: LD50 (the source's name)
Outline: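 KB cell line growth measured over a dose-response series by the Alamar blue method. The LD50 is the concentration lethal to 50% of KB cells. The highest level tested was 300 μg/mL; ">" means no inhibition at that level.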

Compound	CC50
O=P(O)(O)C(Nc1ccc(Br)cn1)P(=O)(O)O	87 µM
O=P(O)(O)C(O)(CCc1cccnc1)P(=O)(O)O	> 804 µM
CCCCCCCCCCC(O)(P(=O)(O)O)P(=O)(O)O	> 806 µM
CCCCC(O)(P(=O)(O)O)P(=O)(O)O	> 1040 µM
CCCCCC(O)(P(=O)(O)O)P(=O)(O)O	> 993 µM
O=P(O)(O)C(O)(Cc1c[nH]cn1)P(=O)(O)O	41 µM
CCCCCCCCCCCC(O)(P(=O)(O)O)P(=O)(O)O	492 µM
Nc1ccc(CC(O)(P(=O)(O)O)P(=O)(O)O)cc1	218 µM
O=P(O)(O)C(O)(Cc1ccccn1)P(=O)(O)O	13.9 µM
CCCC(O)(P(=O)(O)O)P(=O)(O)O	> 967 µM
CCCCCCCCCC(O)(P(=O)(O)O)P(=O)(O)O	> 775 µM
O=P(O)(O)C(Nc1ccc(Cl)cn1)P(=O)(O)O	> 992 µM
Cc1cccnc1NC(P(=O)(O)O)P(=O)(O)O	187 µM
CC(N)CC(O)(P(=O)(O)O)P(=O)(O)O (stereo not drawn)	977 µM
O=P(O)(O)C(O)(CSc1ccncc1)P(=O)(O)O	> 746 µM

Test system: Trypanosoma brucei rhodesiense
Test: Log IC50 brucei Trypomastigotes
Type: functional, organism-based
Details: not given
Outline: (§1)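 Bloodstream-form T. b. rhodesiense trypomastigotes, strain STIB 900, grown in vitro with the bisphosphonate. IC50 taken as the drug concentration that cuts parasite proliferation by 50%.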

Compound	IC50
CCCCCCCCCCC(O)(P(=O)(O)O)P(=O)(O)O	7.94 µM
CCCCCCCCCCCC(O)(P(=O)(O)O)P(=O)(O)O	2 µM
CCCCCCCCCC(O)(P(=O)(O)O)P(=O)(O)O	20.4 µM

Test system: Trypanosoma brucei rhodesiense
Test: In vitro growth inhibition of bloodstream-form Trypanosoma brucei rhodesiense Trypomastigotes
Type: functional, organism-based
Details: not given
Outline: as §1

Compound	IC50
O=P(O)(O)C(Nc1ccc(Br)cn1)P(=O)(O)O	39.5 µM
O=P(O)(O)C(O)(CCc1cccnc1)P(=O)(O)O	1.7 µM
CCCCCCCCCCC(O)(P(=O)(O)O)P(=O)(O)O	8 µM
CCCCCCCCCCCC(O)(P(=O)(O)O)P(=O)(O)O	2 µM
CCCCCCCCCC(O)(P(=O)(O)O)P(=O)(O)O	20.5 µM
O=P(O)(O)C(Nc1ccc(Cl)cn1)P(=O)(O)O	53.3 µM
Cc1cccnc1NC(P(=O)(O)O)P(=O)(O)O	0.7 µM
CC(N)CC(O)(P(=O)(O)O)P(=O)(O)O (stereo not drawn)	7.8 µM

Test system: not listed separately
Test: Therapeutic index measured as the ratio of LD50 (KB cells) to IC50 (T.b. rhodesiense)
Type: cell-based
Details: trypanosoma brucei rhodesiense, KB cells versus T. b. rhodesiense; read-out: TI
Outline: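 KB cell growth inhibition measured by Alamar blue to give LD50, the dose lethal to 50% of cells; highest level tested 300 μg/mL. Index computed as LD50 (KB cells) / IC50 (T. b. rhodesiense).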

Compound	selectivity ratio
O=P(O)(O)C(Nc1ccc(Br)cn1)P(=O)(O)O	2
O=P(O)(O)C(O)(CCc1cccnc1)P(=O)(O)O	> 473
CCCCCCCCCCC(O)(P(=O)(O)O)P(=O)(O)O	> 101
CCCCC(O)(P(=O)(O)O)P(=O)(O)O	> 10
CCCCCC(O)(P(=O)(O)O)P(=O)(O)O	> 16
O=P(O)(O)C(O)(Cc1c[nH]cn1)P(=O)(O)O	5
CCCCCCCCCCCC(O)(P(=O)(O)O)P(=O)(O)O	246
Nc1ccc(CC(O)(P(=O)(O)O)P(=O)(O)O)cc1	5
O=P(O)(O)C(O)(Cc1ccccn1)P(=O)(O)O	63
CCCC(O)(P(=O)(O)O)P(=O)(O)O	> 11
CCCCCCCCCC(O)(P(=O)(O)O)P(=O)(O)O	> 38
O=P(O)(O)C(Nc1ccc(Cl)cn1)P(=O)(O)O	> 19
Cc1cccnc1NC(P(=O)(O)O)P(=O)(O)O	267
CC(N)CC(O)(P(=O)(O)O)P(=O)(O)O (stereo not drawn)	125
O=P(O)(O)C(O)(CSc1ccncc1)P(=O)(O)O	> 38

Test system: Trypanosoma brucei rhodesiense
Test: Predicted pIC50 against Trypomastigotes Brucei rhodesiense.
Type: functional, organism-based
Details: not given
Outline: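 QSAR prediction from a bisphosphonate training set. Structures geometry-optimized by steepest-descent, conjugate-gradient and Newton–Raphson minimization with no internal constraints. Each molecule aligned by rms fit of its P–C–P backbone to the lowest-energy conformer of the template. Models validated by leave-one-out cross-validation.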

Compound	IC50
O=P(O)(O)C(Nc1ccc(Br)cn1)P(=O)(O)O	39.8 µM
O=P(O)(O)C(O)(CCc1cccnc1)P(=O)(O)O	1.7 µM
CCCCC(O)(P(=O)(O)O)P(=O)(O)O	100 µM
CCCCCC(O)(P(=O)(O)O)P(=O)(O)O	63.1 µM
O=P(O)(O)C(O)(Cc1c[nH]cn1)P(=O)(O)O	8.51 µM
Nc1ccc(CC(O)(P(=O)(O)O)P(=O)(O)O)cc1	39.8 µM
O=P(O)(O)C(O)(Cc1ccccn1)P(=O)(O)O	0.219 µM
CCCC(O)(P(=O)(O)O)P(=O)(O)O	91.2 µM
O=P(O)(O)C(Nc1ccc(Cl)cn1)P(=O)(O)O	53.7 µM
Cc1cccnc1NC(P(=O)(O)O)P(=O)(O)O	0.708 µM
CC(N)CC(O)(P(=O)(O)O)P(=O)(O)O (stereo not drawn)	7.76 µM
O=P(O)(O)C(O)(CSc1ccncc1)P(=O)(O)O	20 µM
